Data as given in paper PMC5083853 (Bioorganic & medicinal chemistry, 2016).

Legend:
M9-ENL1 cells = test: Cytotoxicity against M9-ENL1 leukemia cells; type: cell-based; settings: for fold lower LC50 of C9 analog vs. C14-functionalized counterpart: 4, 6, 11 compared to 5, 7, 12
[1] = Human umbilical cord blood cell cytotoxicity test; type: cell-based; settings: human, hUBC LC50, human umbilical cord blood cells, cell viability, mean ± SD (n = 3)
In short: (§1)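 Fresh cord blood (within 48 h of collection) was separated on a Ficoll-Paque gradient and cultured without cryopreservation at 37 °C, 5% CO2, in serum-free Iscove's MDM with 20% BIT 9500, LDL and β-mercaptoethanol. Cells got ≥3 doses of test compound from DMSO stock for 24 h, were stained for CD45, CD34 and DAPI, and were analysed by flow cytometry. Viable CD34+CD45dim percentage was compared with vehicle.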

[2] = Solubility in buffered solutions at neutral pH; type: physicochemical
[3] = test system: human umbilical cord blood cells (hUBC); test: Human umbilical cord blood cell cytotoxicity test; type: cell-based; settings: read-out: hUBC LC50; human umbilical cord blood cells, 24 h, cell viability, mean ± SD (n = 3)
In short: as §1

## C=C1C(=O)O[C@H]2[C@H]1CC/C(COCc1ccccc1)=C/CC[C@@]1(C)O[C@@H]21 [Compound 14, (3aR,9aR,10aS,10bS,Z)-6-((benzyloxy)methyl)-9a-methyl-3-methylene-3a,4,5,8,9,9a,10a,10b-octahydrooxireno[2′,3′:9,10] cyclodeca[1,2-b]furan-2(3H)-one]
M9-ENL1 cells
  fold lower cytotoxicity compared to C14-benzoylated counterpart: 2 fold

## C=C1C(=O)O[C@H]2[C@H]1C[C@H](OC(C(=O)OCc1ccccc1)c1ccccc1)/C(C)=C/CC[C@@]1(C)O[C@@H]21 (stereo partly drawn) [Compound 25a, benzyl 2-(((3aR,5S,9aR,10aS,10bS,E)-6,9a-dimethyl-3-methylene-2-oxo-2,3,3a,4,5,8,9,9a,10a,10b-decahydrooxireno [2′,3′:9,10]cyclodeca[1,2-b]furan-5-yl)oxy)-2-phenylacetate]
[1]
  CC50 at 24 h: > 5 µM

## C=C1C(=O)O[C@H]2[C@H]1C[C@H](OC(C(=O)OCC)c1ccc(C(F)(F)F)cc1)/C(C)=C/CC[C@@]1(C)O[C@@H]21 (stereo partly drawn) [Compound 22a, ethyl 2-(((3aR,5S,9aR,10aS,10bS,E)-6,9a-dimethyl-3-methylene-2-oxo-2,3,3a,4,5,8,9,9a,10a,10b-decahydrooxireno [2′,3′:9,10]cyclodeca[1,2-b]furan-5-yl)oxy)-2-(4-(trifluoromethyl)phenyl)acetate]
[1]
  CC50 at 24 h: > 5 µM

## C=C1C(=O)O[C@@H]2[C@@H]1CC/C(COC(C(=O)OCC)c1ccc(C(F)(F)F)cc1)=C/CC[C@]1(C)O[C@H]21 (stereo partly drawn) [Compound 23, ethyl 2-(((3aR,9aR,10aS,10bS,Z)-9a-methyl-3-methylene-2-oxo-2,3,3a,4,5,8,9,9a,10a,10b-decahydrooxireno[2′,3′:9,10]cyclodeca[1,2-b]furan-6-yl)methoxy)-2-(4-(trifluoromethyl)phenyl)acetate]
M9-ENL1 cells
  fold lower LC50 than the phenyl-containing counterparts (18, 19): 2- to 3 fold

## C=C1C(=O)O[C@H]2[C@H]1CC/C(COC(C(=O)OCCN1CCOCC1)c1ccccc1)=C/CC[C@@]1(C)O[C@@H]21 (stereo partly drawn) [Compound 28, 2-morpholinoethyl 2-(((3aR,9aR,10aS,10bS,Z)-9a-methyl-3-methylene-2-oxo-2,3,3a,4,5,8,9,9a,10a,10b-decahydrooxireno [2′,3′:9,10]cyclodeca[1,2-b]furan-6-yl)methoxy)-2-phenylacetate]
[2]
  solubility in buffered solutions: improved solubility
M9-ENL1 cells
  fold reduction of activity compared to PTL: 3 to 5 folds

## C=C1C(=O)O[C@H]2[C@H]1C[C@H](OC(=O)c1ccc3ccccc3c1)/C(C)=C/CC[C@@]1(C)O[C@@H]21 [Compound 4, (3aS,5S,9aR,10aS,10bS,E)-6,9a-dimethyl-3-methylene-2oxo2,3,3a,4,5,8,9,9a,10a,10bdecahydrooxireno[2′,3′:9,10]cycl odeca [1,2-b]furan-5-yl 2-naphthoate]
M9-ENL1 cells
  fold lower LC50 of C9 analog vs. C14-functionalized counterpart: 2- to 3 fold

## C=C1C(=O)O[C@H]2[C@H]1C[C@H](OC(C(=O)OCc1ccccc1)c1ccccc1)/C(C)=C/CC[C@@]1(C)O[C@@H]21 (stereo partly drawn) [Compound 25b, benzyl 2-(((3aR,5S,9aR,10aS,10bS,E)-6,9a-dimethyl-3-methylene-2-oxo-2,3,3a,4,5,8,9,9a,10a,10b-decahydrooxireno [2′,3′:9,10]cyclodeca[1,2-b]furan-5-yl)oxy)-2-phenylacetate]
[3]
  CC50: > 5 µM

## C=C1C(=O)O[C@H]2[C@H]1CC/C(C)=C/CC[C@@]1(C)O[C@@H]21 [PTL, parthenolide, reference compound]
[1]
  CC50 at 24 h: > 20 µM

## C=C1C(=O)O[C@H]2[C@H]1C[C@H](OC(=O)c1cc(-c3ccc(Cl)cc3)on1)/C(C)=C/CC[C@@]1(C)O[C@@H]21 [Compound 11, (3aR,5S,9aR,10aS,10bS,E)-6,9a-dimethyl-3-methylene-2-oxo-2,3,3a,4,5,8,9,9a,10a,10b-decahydrooxireno[2′,3′:9,10] cyclodeca[1,2-b]furan-5-yl 5-(4-chlorophenyl)isoxazole-3-carboxylate]
M9-ENL1 cells
  fold lower LC50 of C9 analog vs. C14-functionalized counterpart: 2- to 3 fold

## C=C1C(=O)O[C@H]2[C@H]1CC/C(COC(C(=O)OCC)c1ccccc1C(F)(F)F)=C/CC[C@@]1(C)O[C@@H]21 (stereo partly drawn) [Compound 21, ethyl2-(((3aR,9aR,10aS,10bS,Z)-9a-methyl-3-methylene-2-oxo-2,3,3a,4,5,8,9,9a,10a,10b-decahydrooxireno[2′,3′:9,10]cyclodeca[1,2-b]furan-6-yl)methoxy)-2-(2-(trifluoromethyl)phenyl)acetate]
M9-ENL1 cells
  fold lower LC50 than the phenyl-containing counterparts (18, 19): 2- to 3 fold

## C=C1C(=O)O[C@H]2[C@H]1C[C@H](OC(=O)c1cn(C)c3ccccc13)/C(C)=C/CC[C@@]1(C)O[C@@H]21 [Compound 6, (3aS,5S,9aR,10aS,10bS,E)-6,9a-dimethyl-3-methylene-2-oxo-2,3,3a,4,5,8,9,9a,10a,10b decahydrooxireno [2′,3′:9,10] cyclodeca[1,2-b]furan-5-yl 1-methyl-1H-indole-3-carboxylate]
M9-ENL1 cells
  fold lower LC50 of C9 analog vs. C14-functionalized counterpart: 2- to 3 fold

## C=C1C(=O)O[C@H]2[C@H]1C[C@H](OC(C(=O)OCC)c1ccccc1C(F)(F)F)/C(C)=C/CC[C@@]1(C)O[C@@H]21 (stereo partly drawn) [Compound 20, ethyl2-(((3aR,5S,9aR,10aS,10bS,E)-6,9a-dimethyl-3-methylene-2-oxo-2,3,3a,4,5,8,9,9a,10a,10b-decahydrooxireno [2′,3′:9,10]cyclodeca[1,2-b]furan-5-yl)oxy)-2-(2-(trifluoromethyl)phenyl)acetate]
M9-ENL1 cells
  fold lower LC50 than the phenyl-containing counterparts (18, 19): 2- to 3 fold

## C=C1C(=O)O[C@H]2[C@H]1CC/C(COC(C(=O)OCCN1CCCC1)c1ccccc1)=C/CC[C@@]1(C)O[C@@H]21 (stereo partly drawn) [Compound 29, 2-(pyrrolidin-1-yl)ethyl 2-(((3aR,5S,9aR,10aS,10bS,E)-6,9a-dimethyl-3-methylene-2-oxo-2,3,3a,4,5,8,9,9a,10a,10b-decahydrooxireno[2′,3′:9,10]cyclodeca[1,2-b]furan-5-yl)oxy)-2-phenylacetate]
[2]
  solubility in buffered solutions: improved solubility
M9-ENL1 cells
  fold reduction of activity compared to PTL: 3 to 5 folds

## C=C1C(=O)O[C@H]2[C@H]1C[C@H](OC(C(=O)OCCN1CCOCC1)c1ccccc1)/C(C)=C/CC[C@@]1(C)O[C@@H]21 (stereo partly drawn) [Compound 27, 2-morpholinoethyl2-(((3aR,5S,9aR,10aS,10bS,E)-6,9a-dimethyl-3-methylene-2-oxo-2,3,3a,4,5,8,9,9a,10a,10b-decahydrooxireno[2′,3′:9,10]cyclodeca[1,2-b]furan-5-yl)oxy)-2-phenyl acetate]
[2]
  solubility in buffered solutions: improved solubility
M9-ENL1 cells
  fold reduction of activity compared to PTL: 3 to 5 folds

## C=C1C(=O)O[C@H]2[C@H]1C[C@H](OC(C(=O)OCC)c1ccc(C(F)(F)F)cc1)/C(C)=C/CC[C@@]1(C)O[C@@H]21 (stereo partly drawn) [Compound 22, ethyl 2-(((3aR,5S,9aR,10aS,10bS,E)-6,9a-dimethyl-3-methylene-2-oxo-2,3,3a,4,5,8,9,9a,10a,10b-decahydrooxireno [2′,3′:9,10]cyclodeca[1,2-b]furan-5-yl)oxy)-2-(4-(trifluoromethyl)phenyl)acetate]
M9-ENL1 cells
  fold lower LC50 than the phenyl-containing counterparts (18, 19): 2- to 3 fold

## C=C1C(=O)O[C@@H]2[C@@H]1CC/C(COC(C(=O)OCC)c1ccc(C(F)(F)F)cc1)=C/CC[C@]1(C)O[C@H]21 (stereo partly drawn) [Compound 23b, ethyl 2-(((3aR,9aR,10aS,10bS,Z)-9a-methyl-3-methylene-2-oxo-2,3,3a,4,5,8,9,9a,10a,10b-decahydrooxireno[2′,3′:9,10]cyclodeca[1,2-b]furan-6-yl)methoxy)-2-(4-(trifluoromethyl)phenyl)acetate]
[3]
  CC50: > 5 µM
